Reference: ChEMBL document CHEMBL1138617, “Synthesis of potent antitumor and antiviral benzofuran derivatives” (Bioorg Med Chem Lett, 2009)
Where a name gives a salt, the structure may show the parent alone.

Experiments:
NCI-H460 = test: Cytotoxicity against human NCI-H460 cells by MTT assay; format: functional, cell-based
[1] = Cytotoxicity against human hepatocytes by MTT assay; format: cell-based, Hepatocyte
Hepacivirus hominis = test: (§1) Inhibition of HCV NS3/4A protease activity after 48 hrs by RT-PCR
[2] = as §1; design: species or system Hepacivirus hominis
HCV NS3-4A protease = test: Therapeutic index, ratio of CC50 for human hepatocytes to IC50 for HCV NS3-4A protease; format: cell-based, Hepatocyte; conditions: read-out: Ratio CC50/IC50
G-361 = test: Cytotoxicity against human G361 cells by MTT assay; format: functional, cell-based
Procedure, shortened: (§2)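 Growth inhibition by MTT assay (Mosmann method) on human cancer cell lines and on normal human fetal lung fibroblast WI 38 cells.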

[3] = Cytotoxicity against human WI38 cells by MTT assay; format: cell-based; conditions: WI-38; procedure, shortened: as §2
HL-60 = test: Cytotoxicity against human HL60 cells by MTT assay; format: functional, cell-based; procedure, shortened: as §2
GOTO = test: Cytotoxicity against human GOTO cells by MTT assay; format: functional, cell-based; procedure, shortened: as §2
[4] = Therapeutic index, ratio of toxic dose of drug for 50% of the population TD50 to minimum effective dose ED50 of the population; conditions: read-out: Ratio TD50/ED50
[5] = Cytotoxicity against human RKOp27 cells by MTT assay; format: functional, cell-based
[6] = tested on: Human immunodeficiency virus; test: Antiviral activity against HIV infected in human CEM-SS cells assessed as inhibition of virus induced cell killing by XTT assay; format: functional, organism-based; conditions: Human immunodeficiency virus 1, CEM-SS
Procedure, shortened: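 Microtiter anti-HIV assay in CEM-SS cells or fresh human PBMCs, measuring inhibition of HIV-induced cell killing or HIV replication. Read-out is XTT tetrazolium reduction to formazan by viable cells.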

[7] = target: Human immunodeficiency virus type 1 reverse transcriptase (Human immunodeficiency virus 1, UniProt Q72547); test: Inhibition of recombinant HIV1 reverse transcriptase in cell free Quan-T-RT by scintillation proximity assay
SK-MEL-28 = test: Cytotoxicity against human SK-MEL-28 cells by MTT assay; format: functional, cell-based; procedure, shortened: as §2
K562 = test: Cytotoxicity against human K562 cells by MTT assay; format: functional, cell-based; procedure, shortened: as §2
U-937 = test: Cytotoxicity against human U937 cells by MTT assay; format: functional, cell-based; procedure, shortened: as §2
SK-OV-3 = test: Cytotoxicity against human SKOV3 cells by MTT assay; format: functional, cell-based
NB1 = test: Cytotoxicity against human NB-1 cells by MTT assay; format: functional, cell-based; procedure, shortened: as §2
SF-268 = test: Cytotoxicity against human SF268 cells by MTT assay; format: functional, cell-based

Compound | IC50 (NCI-H460) [nM] | CC50 [1] [nM] | IC90 (Hepacivirus hominis) [nM] | IC50 [2] [nM] | selectivity ratio (HCV NS3-4A protease) | IC50 (G-361) [nM] | IC50 [3] [nM] | IC50 (HL-60) [nM] | IC50 (GOTO) [nM] | selectivity ratio [4] | IC50 [5] [nM] | EC50 [6] [nM] | IC50 [7] [nM] | IC50 (SK-MEL-28) [nM] | IC50 (K562) [nM] | IC50 (U-937) [nM] | IC50 (SK-OV-3) [nM] | IC50 (NB1) [nM] | IC50 (SF-268) [nM]
Nc1ccn([C@@H]2O[C@H](CO)[C@@H](O)C2(F)F)c(=O)n1 [GEMCITABINE HYDROCHLORIDE] | 2.13 | – | – | – | – | – | – | – | – | – | – | – | – | – | – | – | – | – | –
CCC[C@H](NC(=O)[C@@H]1[C@H]2CCC[C@H]2CN1C(=O)[C@@H](NC(=O)[C@@H](NC(=O)c1cnccn1)C1CCCCC1)C(C)(C)C)C(=O)C(=O)NC1CC1 | – | 90000 | 450 | 200 | 1200 | – | – | – | – | – | – | – | – | – | – | – | – | – | –
COc1c(C(=O)C2=CN3OC(C)=NC3N=C2)c(O)c(OC)c2occc12 (configuration not stated) | 0.0255 | – | – | > 100000 | – | 0.0287 | 0.0281 | 0.0281 | 0.0284 | 7690 | 0.026 | 0.04 | 0.3 | 0.0338 | 0.0284 | 0.0329 | – | – | –
COc1c(C(=O)C2=CN3C=CC=CC3N=C2)c(O)c(OC)c2occc12 (configuration not stated) | 0.0277 | – | – | > 100000 | – | 0.0481 | 0.0255 | 0.0275 | 0.0329 | 23500 | 0.0277 | 0.03 | 16300 | 0.0305 | 0.0446 | 0.0298 | – | – | –
CCCCCOC(=O)Nc1nc(=O)n([C@@H]2O[C@H](C)[C@@H](O)[C@H]2O)cc1F [CAPECITABINE] | – | – | – | – | – | – | – | – | – | – | 4.33 | – | – | – | – | – | – | – | –
COc1c(C(=O)/C=C/Nc2ccncc2)c(O)c(OC)c2occc12 | 0.0284 | 435000 | 2310 | 986 | 441 | 0.0263 | 0.0253 | 0.0263 | 0.0253 | 1260 | 0.0255 | 0.01 | 4800 | 0.0281 | 0.0263 | 0.0263 | – | – | –
COc1c(C(=O)c2cnc3nc4ccccc4n3c2)c(O)c(OC)c2occc12 | 0.0277 | 234000 | 1320 | 564 | 415 | 0.0263 | 0.0472 | 0.026 | 0.0278 | 1.14e+06 | 0.0277 | 0.02 | 25700 | 0.0253 | 0.0269 | 0.0272 | – | – | –
COc1c(C(=O)C2=CN3C(=CN=C2)Nc2ccccc23)c(O)c(OC)c2occc12 | 0.0255 | 256000 | 955 | 444 | 577 | 0.0316 | 0.0333 | 0.0325 | 0.0329 | 21700 | 0.0277 | 0.35 | 9440 | 0.0321 | 0.0338 | 0.0333 | – | – | –
COc1c(C(=O)C2=CN3C=CNC=C3N=C2)c(O)c(OC)c2occc12 | 0.0255 | – | – | > 100000 | – | 0.0298 | 0.0373 | 0.0266 | 0.0258 | 20000 | 0.0284 | 0.09 | 14600 | 0.026 | 0.0321 | 0.0284 | – | – | –
CCNc1cccnc1N1CCN(C(=O)c2cc3cc(OC)ccc3[nH]2)CC1 [ATEVIRDINE MESYLATE] | – | – | – | – | – | – | – | – | – | – | – | 1 | – | – | – | – | – | – | –
COc1c(C(=O)C2=CN3C=CSC3N=C2)c(O)c(OC)c2occc12 (configuration not stated) | 0.0255 | 127000 | 1120 | 342 | 371 | 0.0384 | 0.0284 | 0.0255 | 0.0281 | 22600 | 0.028 | 0.04 | 15300 | 0.0284 | 0.0446 | 0.0284 | 3.28 | – | –
COc1cccc2c1C(=O)c1c(O)c3c(c(O)c1C2=O)C[C@@](O)(C(=O)CO)C[C@@H]3O[C@H]1C[C@H](N)[C@H](O)[C@H](C)O1 [DOXORUBICIN] | – | – | – | – | – | – | – | – | 4.73 | – | – | – | – | – | 6.66 | 4.45 | 4.16 | 5.15 | –
NCc1nc2ccccc2[nH]1 | 0.032 | 451000 | 2120 | 876 | 515 | 0.0305 | 0.0269 | 0.0291 | 0.0263 | 1760 | 0.0255 | 0.01 | 5100 | 0.0301 | 0.0313 | 0.0298 | – | – | –
Nc1ccn([C@@H]2O[C@H](CO)[C@@H](O)[C@@H]2O)c(=O)n1 [CYTARABINE] | – | – | – | – | – | – | – | – | – | – | – | – | – | – | – | – | – | – | 7.68
COc1c(C(=O)C2=CN3C(=CN=C2)Nc2ccccc23)c(O)cc2occc12 | 0.0255 | – | – | > 100000 | – | 0.0313 | 0.0284 | 0.0305 | 0.0291 | 23500 | 0.0255 | 0.06 | 47500 | 0.0305 | 0.0298 | 0.0301 | – | – | –
COc1c2occc2c(OC)c2c(=O)c(C=O)coc12 | 0.0284 | 234000 | 796 | 421 | 556 | 0.0263 | 0.0321 | 0.0313 | 0.0278 | 32600 | 0.0255 | 0.02 | 17500 | 0.0266 | 0.0258 | 0.0291 | – | – | –
